Results reported in ChEMBL document CHEMBL1154725, “Synthesis and antitumor evaluation of novel diarylsulfonylurea derivatives: molecular modeling applications” (2010).

How the values were obtained:
Type in all cases: functional
[1] = Growth inhibition of human Breast cancer cells after 48 hrs; conditions: Cancer cell lines
Method in brief: (§1)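 NCI in vitro human tumour cell line screen (about 60 lines, nine subpanels). Compounds dissolved in DMSO, diluted in phosphate-buffered saline (final DMSO under 1%), tested at five concentrations from 0.01 to 100, in duplicate wells. Cells at 6 × 10⁴ cells/mL, 37 °C, 5% CO₂, 48 h. GI50 (50% decrease in net growth) taken from log concentration versus % growth inhibition curves; subpanel values are subpanel mean-graph midpoints.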

UACC-257 = assay: Growth inhibition of human UACC257 cells after 48 hrs; conditions: UACC-257, 48 h; method in brief: as §1
OVCAR-3 = assay: Growth inhibition of human OVCAR-3 cells after 48 hrs; conditions: OVCAR-3, 48 h; method in brief: as §1
[2] = Growth inhibition of human CNS cancer cells after 48 hrs; conditions: Cancer cell lines; method in brief: as §1
Melanoma cell = assay: Growth inhibition of human Melanoma cells after 48 hrs; method in brief: as §1
Leukemia cell = assay: Growth inhibition of human Leukemia cells after 48 hrs; method in brief: as §1
[3] = Growth inhibition of human Colon cancer cells after 48 hrs; conditions: Cancer cell lines; method in brief: as §1
MCF7 = assay: Growth inhibition of human MCF7 cells after 48 hrs; conditions: MCF7, 48 h; method in brief: as §1
[4] = Growth inhibition of human Ovarian cancer cells after 48 hrs; conditions: Cancer cell lines; method in brief: as §1
NSCLC = assay: Growth inhibition of human NSCLC cell after 48 hrs; method in brief: as §1
HCC 2998 = assay: Growth inhibition of human HCC2998 cells after 48 hrs; conditions: HCC 2998, 48 h; method in brief: as §1
[5] = Growth inhibition of human Renal cancer cells after 48 hrs; conditions: Cancer cell lines; method in brief: as §1
[6] = Growth inhibition of human Prostate cancer cells after 48 hrs; conditions: Cancer cell lines; method in brief: as §1
EKVX = assay: Growth inhibition of human EKVX cells after 48 hrs; method in brief: as §1

GI50 (OVCAR-3) [µM] | GI50 (Melanoma cell) [µM] | GI50 (Leukemia cell) [µM] | GI50 (MCF7) [µM] | GI50 (HCC 2998) [µM] | SMILES | GI50 [1] [µM] | GI50 (UACC-257) [µM] | GI50 [2] [µM] | GI50 [3] [µM] | GI50 [4] [µM] | GI50 (NSCLC) [µM] | GI50 [5] [µM] | GI50 [6] [µM] | GI50 (EKVX) [µM]
> 100 | 4.5 | 30.3 | 4.2 | 0.9 | NNC(=O)c1c(NC(=O)NS(=O)(=O)c2ccccc2)sc2c1CCCCC2 | 4.5 | 2.8 | > 100 | 3.5 | 1.5 | 10.5 | > 100 | 15.8 | > 100
> 100 | 26.2 | 42.2 | > 100 | 19.5 | O=c1[nH]c2sc3c(c2c(=O)n1S(=O)(=O)c1ccccc1)CCCCC3 | 22.5 | > 100 | 81.3 | 20.5 | 34.2 | 9.3 | 50.2 | 34.2 | 3.8
15.2 | 32.3 | 18.6 | > 100 | 6.3 | O=C(Nc1sc2c(c1C(=O)NNc1ccccc1)CCCCC2)NS(=O)(=O)c1ccccc1 | 18.5 | > 100 | 30.9 | 7 | 15.2 | 16 | 26.3 | > 100 | > 100
– | 76.7 | > 100 | – | – | CCCCNC(=O)c1c(NC(=O)NS(=O)(=O)c2ccccc2)sc2c1CCCCC2 | 85.2 | – | 85.3 | 65.2 | > 100 | 30.3 | 72.3 | 92.6 | –
> 100 | 4.2 | 30.6 | 8.3 | 2.9 | O=C(Nc1sc2c(c1C(=O)NNc1ccc(Cl)cc1)CCCCC2)NS(=O)(=O)c1ccccc1 | 5.9 | > 100 | 12 | 1.2 | 7.5 | 8.6 | > 100 | 14.5 | > 100
> 100 | 65.3 | 42.2 | > 100 | > 100 | CCCNC(=O)c1c(NC(=O)NS(=O)(=O)c2ccccc2)sc2c1CCCCC2 | 70.3 | > 100 | 72.5 | 85.3 | 76.5 | 54.2 | 80.3 | 90.2 | 6.2
11.9 | 52.3 | > 100 | > 100 | 16.9 | O=C(Nc1sc2c(c1C(=O)N1CCN(c3ccccc3)CC1)CCCCC2)NS(=O)(=O)c1ccccc1 | 58.2 | > 100 | 55.8 | 11.5 | 36.2 | 36.2 | 65.2 | 60.3 | > 100
14.8 | 31.3 | > 100 | > 100 | 1.6 | O=C(Nc1sc2c(c1C(=O)NNc1ccc(Br)cc1)CCCCC2)NS(=O)(=O)c1ccccc1 | 5.3 | > 100 | 25.5 | 1.6 | 10.2 | 11.5 | 11.5 | > 100 | > 100
> 100 | 61.2 | > 100 | > 100 | 15.3 | CN1CCN(C(=O)c2c(NC(=O)NS(=O)(=O)c3ccccc3)sc3c2CCCCC3)CC1 | 49.2 | > 100 | 56.2 | 9.2 | 31.3 | 22.3 | 42.3 | 80.2 | > 100
